Assay results taken from ChEMBL document CHEMBL4680111, “Target Validation and Identification of Novel Boronate Inhibitors of the Plasmodium falciparum Proteasome” (J Med Chem, 2018).
Activity calls are given as the source filed them. The rule behind the calls is not given here.

Tests used:
[1] = Inhibition of Plasmodium falciparum 20S proteasome beta 5 subunit chymotrypsin-like activity using fluorogenic peptide Ac-WLA-AMC as substrate in presence of PA28alpha incubated for 1 to 2 hrs by fluorescence microplate reader assay
[2] = target: T1, Proteasome component C5 (Homo sapiens) (UniProt P20618); assay: Inhibition of human 20S constitutive proteasome beta 1 subunit assessed as inhibition of BMV037 probe labeling at 1 to 10 uM incubated for 1 hr by SDS-PAGE analysis; conditions: dose 1-10 µM
T1 sequence (whole entry): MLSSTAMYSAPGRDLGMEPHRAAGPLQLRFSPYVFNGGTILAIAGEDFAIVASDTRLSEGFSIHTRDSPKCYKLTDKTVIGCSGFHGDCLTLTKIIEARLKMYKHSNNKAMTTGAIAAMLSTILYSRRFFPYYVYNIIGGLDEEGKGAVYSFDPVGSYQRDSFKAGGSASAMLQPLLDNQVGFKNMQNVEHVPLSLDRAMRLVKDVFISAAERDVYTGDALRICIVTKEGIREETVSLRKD
In short: (§1)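 Purified human constitutive 20S (20 nM) was treated with compound at 37°C for 1 h, then labelled with 10 µM BMV037 at 37°C for 2 h. Samples were run on 10% Bis-Tris gel with MOPS buffer, and active subunits were detected by Cy5 fluorescence scan.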

Plasmodium falciparum [3] = assay: Inhibition of proteasome in Plasmodium falciparum trophozoite stage transfected with GFP-DD assessed as reduction in GFP-DD fusion protein degradation at 0.02 to 0.5 uM incubated for 3 hrs in absence of Shield-1 by Western blot analysis; conditions: dose 0.02-0.5 µM
In short: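 GFP-DD reporter parasites were held in Shield-1 for 24 h, washed out, then treated as trophozoites (5% hematocrit, 5% parasitemia) with compound for 3 h at 37°C. […] Representative of four independent experiments.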

Plasmodium falciparum [4] = assay: Synergistic antiplasmodial activity against DHA-resistant and sorbitol synchronized ring stage forms of Plasmodium falciparum Cam3.II^R539T expressing K13 mutant assessed as reduction in parasitemia incubated for 3 hrs in presence of DHA by pulse exposure based Syto-61 staining dye based flow cytometry analysis; format: functional, organism-based
[5] = target: T2, Proteasome Macropain subunit MB1 (Homo sapiens) (UniProt P28074); assay: Inhibition of human 20S constitutive proteasome beta 5 subunit assessed as inhibition of BMV037 probe labeling at 1 to 10 uM incubated for 1 hr by SDS-PAGE analysis; conditions: dose 1-10 µM; in short: as §1
T2 sequence (whole entry): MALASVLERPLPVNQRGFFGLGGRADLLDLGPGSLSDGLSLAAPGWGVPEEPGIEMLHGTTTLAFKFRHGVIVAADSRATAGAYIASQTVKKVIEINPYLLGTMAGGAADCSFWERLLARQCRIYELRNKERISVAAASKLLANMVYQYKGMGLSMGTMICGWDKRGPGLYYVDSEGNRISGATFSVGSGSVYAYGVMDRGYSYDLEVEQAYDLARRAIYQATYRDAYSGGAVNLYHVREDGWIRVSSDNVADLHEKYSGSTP

[6] = test system: Plasmodium falciparum 3D7; assay: Inhibition of 20S proteasome beta 2 subunit from bortezomib resistant Plasmodium falciparum 3D7 trophozoite infected erythrocytes assessed as inhibition of BMV037 probe labeling at 1 to 10 uM incubated for 1 hr by SDS-PAGE analysis; conditions: dose 1-10 µM
[7] = target: T3, Proteasome subunit beta type-9 (Homo sapiens) (UniProt P28065); assay: Inhibition of human 20S immunoproteasome beta 1 subunit assessed as inhibition of BMV037 probe labeling at 1 to 10 uM incubated for 1 hr by SDS-PAGE analysis; conditions: dose 1-10 µM
T3 sequence (whole entry): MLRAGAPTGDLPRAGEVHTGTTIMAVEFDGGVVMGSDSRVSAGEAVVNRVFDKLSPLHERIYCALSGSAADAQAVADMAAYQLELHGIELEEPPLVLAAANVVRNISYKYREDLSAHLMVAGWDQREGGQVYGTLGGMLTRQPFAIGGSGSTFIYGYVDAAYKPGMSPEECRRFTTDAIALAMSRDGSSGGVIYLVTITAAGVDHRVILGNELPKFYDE
In short: (§2)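 Purified human immuno-20S (20 nM) was incubated with compound at 37°C for 1 h, then labelled with 10 µM BMV037 at 37°C for 2 h. Samples were run on 4-12% Bis-Tris gel with MES buffer, and active subunits were visualised by Cy5 fluorescence.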

[8] = target: Proteasome Macropain subunit (Homo sapiens) (UniProt P49721); assay: Binding affinity to human 20S constitutive proteasome beta 2 subunit assessed as half-life using fluorogenic peptide Ac-WLR-AMC as substrate in presence of PA28alpha by fluorescence based microplate reader assay
Proteasome Macropain subunit (Homo sapiens), sequence (P49721 whole entry): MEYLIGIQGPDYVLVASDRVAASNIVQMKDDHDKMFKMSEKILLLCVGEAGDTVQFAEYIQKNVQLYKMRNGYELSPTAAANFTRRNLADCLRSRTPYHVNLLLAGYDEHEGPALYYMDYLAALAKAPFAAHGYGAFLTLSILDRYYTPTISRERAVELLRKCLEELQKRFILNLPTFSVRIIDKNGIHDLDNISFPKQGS

Plasmodium falciparum [9] = assay: Binding affinity to Plasmodium falciparum 20S proteasome beta 2 subunit assessed as half-life using fluorogenic peptide Ac-WLR-AMC as substrate in presence of PA28alpha by fluorescence based microplate reader assay
[10] = test system: Plasmodium falciparum 3D7; assay: Inhibition of 20S proteasome beta 2 subunit in bortezomib-resistant Plasmodium falciparum 3D7 assessed as inhibition of BMV037 probe labeling at 1 to 10 uM incubated for 1 hr by SDS-PAGE analysis; conditions: dose 1-10 µM
[11] = target: T4, Proteasome subunit beta type-8 (Homo sapiens) (UniProt P28062); assay: Inhibition of human 20S immunoproteasome beta 5 subunit assessed as inhibition of BMV037 probe labeling at 1 to 10 uM incubated for 1 hr by SDS-PAGE analysis; conditions: dose 1-10 µM; in short: as §2
T4 sequence (whole entry): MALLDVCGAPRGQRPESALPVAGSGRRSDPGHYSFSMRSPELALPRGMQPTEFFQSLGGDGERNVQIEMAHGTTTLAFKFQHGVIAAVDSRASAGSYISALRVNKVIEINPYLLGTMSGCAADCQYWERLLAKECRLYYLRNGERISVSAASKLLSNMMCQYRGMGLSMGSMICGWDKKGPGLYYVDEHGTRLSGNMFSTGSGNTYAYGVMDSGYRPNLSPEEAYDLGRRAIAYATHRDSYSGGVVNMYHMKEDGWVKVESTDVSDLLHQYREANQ

[12] = Inhibition of Plasmodium falciparum 20S proteasome beta 2 subunit trypsin-like activity using fluorogenic peptide Ac-WLR-AMC as substrate in presence of PA28alpha incubated for 1 to 2 hrs by fluorescence microplate reader assay
[13] = Binding affinity to Plasmodium falciparum 20S proteasome beta 5 subunit assessed as equilibrium constant using fluorogenic peptide Ac-WLA-AMC as substrate in presence of PA28alpha by fluorescence based microplate reader assay
Plasmodium falciparum [14] = assay: Inhibition of proteasome in Plasmodium falciparum trophozoite stage transfected with GFP-DD assessed as reduction in GFP-DD fusion protein degradation at 0.2 to 0.5 uM incubated for 3 hrs in absence of Shield-1 by Western blot analysis; conditions: dose 0.2-0.5 µM
In short: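 GFP-DD reporter parasites were held in Shield-1 for 24 h, then washed out. Trophozoites at 5% hematocrit and 5% parasitemia were exposed to compound for 3 h at 37°C. Saponin-isolated parasites were lysed and blotted with anti-GFP (1:1000), with anti-PfBiP as loading control. Representative of four independent experiments.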

[15] = test system: Plasmodium falciparum 3D7; assay: Inhibition of 20S proteasome beta 5 subunit from bortezomib resistant Plasmodium falciparum 3D7 trophozoite infected erythrocytes assessed as inhibition of BMV037 probe labeling at 1 to 10 uM incubated for 1 hr by SDS-PAGE analysis; conditions: dose 1-10 µM
[16] = target: T1, Proteasome component C5 (Homo sapiens); assay: Inhibition of human 20S constitutive proteasome beta 1 subunit assessed as inhibition of BMV037 probe labeling at 1 uM incubated for 1 hr by SDS-PAGE analysis; in short: as §1

Compound	IC50 [1] [nM]	inhibition [2]	inhibition (Plasmodium falciparum [3])	Activity (Plasmodium falciparum [4])	inhibition [5]	inhibition [6]	inhibition [7]	T1/2 [8] [min]	T1/2 (Plasmodium falciparum [9]) [min]	inhibition [10]	inhibition [11]	IC50 [12] [nM]	Ki [13] [nM]	inhibition (Plasmodium falciparum [14])	inhibition [15]	inhibition [16]
CC(C)C[C@H](NC(=O)[C@H](Cc1ccccc1)NC(=O)Cc1ccc(O)cc1)B(O)O	10	Active	Active	Active	Active	Active	Active	2	65	Active	Active	60	4.3			
CC(=O)N1CCC[C@@H]1C(=O)N[C@@H](C)C(=O)N[C@@H](Cc1ccccc1)B(O)O	1500			Active							Active	> 10000		Active	Active	
Cc1ccc(S(=O)(=O)N[C@@H](CC(=O)NCC(C)(C)C)C(=O)N[C@@H](Cc2ccccc2)C(=O)N[C@@H](CC(C)C)B(O)O)cc1	16	Active			Active	Active	Active			Active	Active	70			Active	inactive
